# Hits are enriched below; roughly 2.3% of the tested compounds scored in any of these assays.
# Bim-Mcl-1: human Bim-Mcl-1 interaction inhibition; AID 1009; Q07820; Bead-based flow cytometry, Bim peptide-Mcl-1 binding; 0.1% of 190,000 active; inhibition, % at 10 µM; in the data active means inhibition above about 40%;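 further: 0% = no compound tracer wells and 100% = peptide blocker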
# Target sequence (Q07820 whole entry, looked up): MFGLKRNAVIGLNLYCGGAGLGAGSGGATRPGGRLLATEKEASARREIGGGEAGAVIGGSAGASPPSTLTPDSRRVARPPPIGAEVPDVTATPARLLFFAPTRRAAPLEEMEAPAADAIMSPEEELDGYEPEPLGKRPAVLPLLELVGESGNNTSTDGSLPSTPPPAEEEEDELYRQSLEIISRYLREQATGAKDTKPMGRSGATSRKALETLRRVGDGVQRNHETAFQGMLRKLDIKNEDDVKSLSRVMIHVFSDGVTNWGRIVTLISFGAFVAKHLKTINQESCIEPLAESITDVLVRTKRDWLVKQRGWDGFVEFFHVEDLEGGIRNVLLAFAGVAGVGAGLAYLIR
# Mcl1 Bid PPI: disrupts binding of human Mcl-1 to Bid peptide. Q07820. 0.97% of 220,000 active. inhibition, % at 21.7 µM. TR-FRET Mcl-1/Bid-Dy647 peptide binding, 1536-well;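 active means compounds that cut the binding signal by more than half at the single screening dose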;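 further: His-tagged Mcl-1 with europium anti-His antibody binding Bid BH3 peptide; 0% = Mcl-1 plus peptide wells and 100% = peptide-only wells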
# Mcl1 Noxa PPI: Mcl-1/Noxa interaction inhibition | Q07820 | TR-FRET Mcl-1/Noxa peptide binding, 2 h | inhibition, % at 21.7 µM | 1.5% of 220,000 active | AID 1022;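 active means compounds that cut the protein-peptide binding signal by more than 50% relative to plate controls in a single-dose test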;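 further: His-tagged Mcl-1 with rhodamine Noxa BH3 peptide and terbium anti-His antibody; 0% = Mcl-1 plus Noxa peptide wells and 100% = peptide-only wells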
# MCL1 BIM primary: MCL1-BIM-BH3 interaction inhibition (human) | 0.68% of 320,000 active | inhibition, % at 10.9 µM | GST-MCL1 / FITC-Bim-BH3 fluorescence polarization;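 active means inhibition above the mean inhibition of all tested compounds plus 3 SD, set per campaign, cut at about 40% in these data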;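 further: 0% = DMSO wells and 100% = unlabeled Bim-BH3 peptide control; higher means more loss of mP so more displacement of Bim peptide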
# T cell HTS: T cell immune modulators affecting CD8 T cell-vesicle binding. 2C CD8+ T cell-vesicle binding, flow cytometry; stronger effect = lower value. response (vesicle binding), % at 7 µM. 0.068% of 330,000 active;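 active means response, share of CD8 T cells binding vesicles, and their 90th percentile fluorescence all below set limits, cut at about 80% in these data, passing the limit was not always enough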;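 further: values below 100% mean blocked vesicle binding to the CD8+ T cells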
#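 Read-out – percent CD8+ FL2 mean versus row control · System – murine 2C transgenic CD8+ T lymphocytes · Times – 1.5 h cell–vesicle binding at 37 °C, then 20 min icy labelling · Control set – naked vesicles low, QL9 vesicles with vehicle high · Detection – cytometric PE anti-B7-1 and Alexa647 anti-CD8 signals after 1% paraformaldehyde fixation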
# DSG3 Ab inh: blocks pemphigus antibody binding to human desmoglein-3; 0.48% of 310,000 active; DSG3-coupled beads, scFv-anti-DSG3-GFP binding, flow cytometry; stronger effect = lower value; binding (percent of control), % at 10 µM; P32926; AID 588358;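 active means binding more than 3 SD below its plate's average and above zero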;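 further: hits lower antibody fragment binding to DSG3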
# BCLXL inh confirm: Bcl-xL (human) inhibition, MCL1 counter-screen confirmation. shares compounds with MCL1 BIM primary. GST-Bcl-xL / FITC-Bim BH3 peptide FP binding. inhibition, % at 10.9 µM. 54% of 1,700 active. AID 2166;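 active means inhibition above a cutoff equal to the mean inhibition of all tested compounds plus 3 SD, cut at about 30% in these data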;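 further: 0% = DMSO wells and 100% = unlabeled Bim BH3 control peptide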
# Target sequence (Q07817 whole entry, looked up): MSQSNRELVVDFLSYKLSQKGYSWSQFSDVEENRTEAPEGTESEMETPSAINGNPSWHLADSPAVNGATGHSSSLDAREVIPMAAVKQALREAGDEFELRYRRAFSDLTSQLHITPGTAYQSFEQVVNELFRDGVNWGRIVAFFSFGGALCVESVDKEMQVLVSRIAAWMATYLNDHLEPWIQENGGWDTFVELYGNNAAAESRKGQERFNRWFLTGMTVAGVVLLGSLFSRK
# MCL1 inh confirm: MCL1-BIM-BH3 interaction inhibition, confirmation | shares compounds with MCL1 BIM primary | AID 2168 | GST-MCL1 / FITC-Bim-BH3 fluorescence polarization | 61% of 1,700 active | inhibition, % at 10.9 µM;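 active means inhibition above the average of all tested compounds plus 3 SD, cut at about 40% in these data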;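 further: 0% = DMSO wells and 100% = unlabeled Bim-BH3 control peptide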
# Numbers without * were called inactive; i = inactive; · = no result given; + = active, no number.
SMILES,Bim-Mcl-1,Mcl1 Bid PPI,Mcl1 Noxa PPI,MCL1 BIM primary,T cell HTS,DSG3 Ab inh,BCLXL inh confirm,MCL1 inh confirm
O=c1ccc2cc3c4c(c2o1)CCCN4CCC3,5,-15,10,105*,131,·,155*,182*
CCn1c(SCC(=O)Nc2nc(-c3ccc(C)cc3)cs2)nnc1-c1ccccc1,-1,6,-7,5,i,·,·,·
N#C/C(=C\c1cccc([N+](=O)[O-])c1)C(=O)NCC1CCCO1 (stereo not given),0,-32,25,50*,305,103,2,0
COc1ccccc1C1C2=C(CCCC2=O)N(CC(=O)O)C2=C1C(=O)CCC2,·,·,·,47*,97,115,9,12
CC1(C)CC(=O)C(C=Nc2ccc(C(=O)c3ccccc3)cc2N=CC2=C(O)CC(C)(C)CC2=O)=C(O)C1,0,-38,-17,80*,192,101,6,16
Cc1ccc(N2CCN(c3ccc(NCc4nc5ccccc5n4C)cc3)CC2)cc1,-1,-64,-24,90*,281,96,52*,48*
COc1ccc2nc(N3CCCC3)c(C#N)cc2c1,0,1,5,67*,242,91,115*,130*
c1cc2c(cc1CNc1ccc(N3CCOCC3)cc1)OCO2,·,·,·,·,324,94,·,·
CCC1(c2ccc(F)cc2)NC(=O)N(CC(=O)Nc2ccccc2Cl)C1=O (stereo not given),·,·,·,-6,397,104,·,·
N#C/C(=C\c1ccc(O)c(O)c1)C(=O)NCCc1ccccc1,·,·,·,42*,600,106,31*,45*
CN1CC=C2C(C#N)=C(N)C(C#N)(C#N)C(c3cccc(Cl)c3Cl)C2C1 (stereo not given),0,-15,9,88*,744,113,56*,61*
Nc1ccc(O)c(-c2nc3ccccc3s2)c1,-3,-65,71*,61*,176,62,37*,38
CCCn1ncc(CN2CCC(n3nccc3NC(=O)c3ccccc3Cl)CC2)c1C,·,·,·,-1,452,·,·,·
CN1CC=C2C(C#N)=C(N)C(C#N)(C#N)[C@H](c3ccoc3)[C@H]2C1,2,-69,1,175*,475,101,111*,+
Cc1ccc(-c2ccccc2NC(=O)CS(=O)CC(=O)Nc2ccc(C)c(Cl)c2)o1 (stereo not given),·,·,·,141*,259,110,11,15
Cc1ccnc(NC(=O)C(C)N2C(=O)c3ccccc3S2(=O)=O)c1 (stereo not given),·,·,·,2,334,109,·,·
COc1ccccc1CNC(=O)CN1C(=O)c2cccc(N)c2C1=O,·,·,·,107*,299,98,43*,54*
CN1C[C@@H]2[C@@H]3C(=O)N(C)C(=O)[C@@H]3[C@](C)(C1=O)N2C(=O)c1ccc(F)cc1,·,·,·,·,·,98,·,·
COc1ccc2c(c1)CCN1C2CCN2C(=O)CCC21 (stereo not given),·,-10,4,56*,178,74,19,16
CC(C)C[C@H](NC(=O)[C@@H]1Cc2c([nH]c3ccccc23)C2c3ccccc3C(=O)N21)C(=O)N1CCC[C@@H]1C(=O)O (stereo not given in full),·,·,·,4,382,101,·,·
Cc1nn(CC(=O)Nc2ccc3c(c2)nc(CCN2CCCCC2)n3C)c(=O)c2ccccc12,-3,-20,20,3,104,129,·,·
CC(C)COc1ccc(C(=O)Nc2cc(S(=O)(=O)N3CCOCC3)ccc2N2CCCC2)cc1,·,·,·,-2,338,·,·,·
CCOC(=O)C1Nc2ccc(C)cc2C2C=CCC12 (stereo not given),·,·,·,51*,·,110,4,3
CCOc1ccccc1C(=O)Nc1ccc2nc(N3CCN(c4ncccn4)CC3)cc(C)c2c1,·,·,·,3,308,·,·,·
COc1ccc(N(CC(=O)NCCc2ccc(OC)c(OC)c2)S(=O)(=O)c2c(C)noc2C)cc1,·,·,·,-2,457,89,·,·
SMILES,Bim-Mcl-1,Mcl1 Bid PPI,Mcl1 Noxa PPI,MCL1 BIM primary,T cell HTS,DSG3 Ab inh,BCLXL inh confirm,MCL1 inh confirm
Cc1ccc(N(C)S(=O)(=O)c2cccc(C(=O)N(C)Cc3cnn(-c4ccccc4)c3)c2)cc1,·,·,·,·,·,98,·,·
CCOC(=O)[C@@H]1[C@H]2COc3cc(OC)ccc3[C@H]2N2C(=O)N(c3cccc(F)c3)C(=O)[C@]12C,·,·,·,·,337,104,·,·
CCN(CC)c1ccc(/C=C/C(=O)C2C(=O)C=C(C)OC2=O)cc1 (stereo not given),·,-46,25,79*,270,702,79*,125*
O=C(CSc1nnc(C2CC2)n1CC1CCCO1)Nc1ccccc1Cl (stereo not given),·,·,·,-1,218,·,·,·
CCN(CC)C(=O)C1c2ccccc2Oc2ccccc21,·,·,·,+,445,178,91*,126*
COc1ccc(CN2C(=O)C(CC(=O)NC3CC3)CC(C(=O)N(C)C)=C2C)cc1 (stereo not given),·,·,·,·,·,108,·,·
CC(C)c1ccc(C(CC(=O)c2ccc(Cl)cc2)C(=O)O)cc1 (stereo not given),-3,-6,-3,6,251,103,·,·
COC1CCCN(Cc2c(C(=O)N3CCN(C4CCCCC4)CC3)nc3ccccn23)C1 (stereo not given),·,·,·,70*,248,116,40*,42*
C[C@H]1CN([C@@H](C)CO)C(=O)CCCn2nncc2CO[C@H]1CN(C)C(=O)c1ccccc1,·,·,·,·,·,107,·,·
CCOc1ccc(N2CSC3=C(C#N)C(c4ccco4)CC(=O)N3C2)cc1 (stereo not given),-2,-38,49,78*,221,100,25,63*
CC(=O)N1CC=C2C(C#N)=C(N)C(C#N)(C#N)C(C)C2C1 (stereo not given),-3,-15,6,23,744,101,·,·
c1ccc(Nc2ccccc2Nc2ccccn2)nc1,-3,3,9,98*,468,98,18,29
O=C(O)C1Nc2ccc(Br)cc2C2C=CCC12 (stereo not given),·,·,·,101*,172,107,67*,107*
COc1ccc(/C=N/N=C2/CC(C)(C)Cc3n[nH]c(=O)cc32)cc1,1,-47,17,155*,355,101,49*,63*
CCn1c(O)c(/C=N/N=C/c2ccccc2)c2ccc(C3=NNC(=O)CC3)cc21,-1,-59,-2,90*,486,109,96*,109*
CCN(CC)c1ccc2cc(C(C)=O)c(=O)oc2c1,0,-21,-32,-138,445,72,·,·
COc1cc(C(=O)Oc2cccc(C)c2)cc(OC)c1OC,-5,-15,-9,1,301,94,·,·
N#CC1(C#N)COC23CCCCC2C1(C#N)C(=N)O3 (stereo not given),0,-32,12,78*,413,·,16,15

# High-throughput results deposited in PubChem by several laboratories.
